IMP-1 inh = blocks Pseudomonas aeruginosa IMP-1 metallo-beta-lactamase; purified IMP-1, nitrocefin hydrolysis, epi-absorbance fluorescence; inhibition, % at 5.6 µM; actives 0.45% (n = 290,000); AID 1556;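 active = inhibition above the mean plus 3 SD of all compounds in the same screening run, cut at about 4.5% in these data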;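 note: 0% = IMP-1 with DMSO and 100% = DMSO wells lacking enzyme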
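assay system = purified recombinant IMP-1 metallo-beta-lactamase enzyme | schedule = 15 min preincubation plus 25 min reaction at 25 °C | signal = Epi-absorbance fluorescence, 480 nm excitation, 530 nm emission | read-out basis = percent inhibition from optical density relative to buffer-blank wells | controls = IMP-1 with DMSO as 0%, enzyme-free DMSO as 100%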
Runt-SMMHC FRET = inhibitors of human RUNX1 Runt domain binding to CBFb-SMMHC; Cerulean-Runt/Venus-CBFb-SMMHC FRET ratio 530/480, 1 h; inhibition, % at 20 µM; actives 0.74% (n = 220,000);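 active = mean inhibition across duplicate retests at 20 µM reaching about 50%, limit read from the data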;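 note: 0% = DMSO wells and 100% = wells with excess untagged CBFb-SMMHC; inhibitors lower the FRET ratio by blocking Runt binding to CBFb-SMMHC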
Target sequence (Q01196 whole entry, looked up, the tested form may be a part): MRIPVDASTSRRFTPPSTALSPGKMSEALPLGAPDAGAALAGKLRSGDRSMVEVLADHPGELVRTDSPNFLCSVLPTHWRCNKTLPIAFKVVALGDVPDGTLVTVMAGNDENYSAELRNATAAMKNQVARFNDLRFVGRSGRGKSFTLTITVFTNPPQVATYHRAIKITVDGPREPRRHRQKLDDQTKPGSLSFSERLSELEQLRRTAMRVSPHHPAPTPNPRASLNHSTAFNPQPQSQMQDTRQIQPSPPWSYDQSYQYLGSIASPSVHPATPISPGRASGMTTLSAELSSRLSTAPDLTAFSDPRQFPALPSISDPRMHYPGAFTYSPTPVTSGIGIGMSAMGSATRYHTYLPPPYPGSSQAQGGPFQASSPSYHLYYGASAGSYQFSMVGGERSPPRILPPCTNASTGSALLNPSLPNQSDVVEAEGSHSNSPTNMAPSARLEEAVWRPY
Target sequence (Q13951 whole entry, looked up, the tested form may be a part): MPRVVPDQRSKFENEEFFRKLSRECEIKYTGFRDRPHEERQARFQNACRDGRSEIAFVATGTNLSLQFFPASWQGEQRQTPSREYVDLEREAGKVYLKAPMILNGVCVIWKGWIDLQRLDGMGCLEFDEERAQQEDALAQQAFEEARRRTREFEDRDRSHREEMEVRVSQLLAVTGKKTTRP
Runt-CBFb FRET = Runt domain-CBFb interaction inhibition | AID 1496 | Cerulean-Runt/Venus-CBFb FRET ratio 530/480, 1 h | Q01196+Q13951 | actives 0.46% (n = 220,000) | inhibition, % at 20 µM;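 active = inhibition over about 50% at 20 µM in the single-dose screen, limit read from the data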;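 note: 0% = DMSO wells and 100% = excess unlabeled CBFb competitor control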
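test system = Cerulean-Runt domain fusion protein, energy donor | probe or stimulus = Venus-CBFb binding partner, 100 nM | incubation = two 1 h room-temperature incubations shielded from light | detection = fluorescence energy transfer, 422 nm excitation, 530/480 nm emission | measure = loss of energy transfer signal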
RanGTP-Impb inh = inhibitors of RanGTP-importin-beta interaction, primary screen, biochemical, FRET, CFP-Ran, YFP-importin-beta, homogeneous. cell-free CFP-Ran/YFP-importin-beta FRET ratio. inhibition, % (no concentration beside the values). actives 1.1% (n = 300,000);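 active = more than half of the replicate wells show a fall in the fluorescence ratio signal beyond about 16%, limit read from the data, passing the limit was not always enough; inconclusive = exactly half of the replicate wells pass the set limit; inactive = fewer than half of replicates pass the limit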;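 note: 0% = DMSO wells and 100% = Ran loaded with GDP instead of GTP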
VIM-2 inhibitor = inhibitors of Pseudomonas aeruginosa VIM-2 metallo-beta-lactamase; actives 0.89% (n = 290,000); inhibition, % at 5.6 µM; AID 1527; purified VIM-2, nitrocefin hydrolysis, epi-absorbance fluorescence;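 active = inhibition above the mean of all tested compounds plus 3 SD, cutoff set per screening run, cut at about 7.5% in these data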;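 note: red hydrolysis product quenches plate fluorescence so inhibitors raise well fluorescence; 0% = enzyme with DMSO and 100% = DMSO without enzyme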
An asterisk follows results filed as active. Rows were chosen to be rich in hits. Some 2.6% of all compounds tested hit in one or more screens of this group.

Screening Cc1cc(NC(=O)c2ccco2)c(=O)n(Cc2cccc(C(F)(F)F)c2)c1 returned IMP-1 inh -3.6, RanGTP-Impb inh 0.7 and VIM-2 inhibitor -2.9.
For N=c1oc2ccc3ccccc3c2cc1C(N)=S the results were IMP-1 inh 1.8, Runt-SMMHC FRET 91.5*, Runt-CBFb FRET 118.1*, RanGTP-Impb inh 75.5* and VIM-2 inhibitor 3.8.
For c1ccc2[nH]c(CSc3nnc(-c4ccncc4)o3)nc2c1 the results were IMP-1 inh -1.0, Runt-SMMHC FRET -3.4, Runt-CBFb FRET -0.8, RanGTP-Impb inh 6.0 and VIM-2 inhibitor -0.7.
Screening O=C(NN1C(=O)C2C3C=CC(C3)C2C1=O)c1cccc(Cl)c1 (stereo not drawn) returned IMP-1 inh -0.9, Runt-SMMHC FRET -3.7, Runt-CBFb FRET 1.5, RanGTP-Impb inh -5.6 and VIM-2 inhibitor 0.4.
COc1ccc(Nc2cc(Nc3cccc(OC)c3)ncn2)cc1 was read as IMP-1 inh -1.5, RanGTP-Impb inh inconclusive and VIM-2 inhibitor -1.4.
Screening Nc1ccc(Br)c2c1C(=O)c1ccccc1C2=O returned IMP-1 inh -2.8, Runt-SMMHC FRET 5.4, Runt-CBFb FRET 11.5, RanGTP-Impb inh -6.5 and VIM-2 inhibitor 10.1*.
Cc1cc(C)c2c(N)c(C(=O)C(C)(C)C)sc2n1 was read as IMP-1 inh 0.5, Runt-SMMHC FRET 91.7*, Runt-CBFb FRET 92.7*, RanGTP-Impb inh 1.2 and VIM-2 inhibitor 1.9.
`CCCCn1c(N)c(N(CC(C)C)C(=O)CSCc2ccc(Cl)c(Cl)c2)c(=O)[nH]c1=O` gave RanGTP-Impb inh 0.6.
`O=C(O)C1=C[C@H](c2csc3ccccc23)C[C@H](OCCCCO)O1` gave IMP-1 inh 3.1, Runt-SMMHC FRET -7.2, Runt-CBFb FRET 0.6, RanGTP-Impb inh 0.1 and VIM-2 inhibitor 9.5*.
`COc1ccccc1-c1nnc2sc(-c3ccc(N(C)C)cc3)nn12` gave IMP-1 inh 15.5*, Runt-SMMHC FRET 39.9, Runt-CBFb FRET 18.9, RanGTP-Impb inh 1.5 and VIM-2 inhibitor -4.0.
Screening Cc1cccc(OCCSc2nc3ccccc3n2CCC(=O)O)c1 returned IMP-1 inh -5.4, RanGTP-Impb inh -0.7 and VIM-2 inhibitor -0.8.
CN(C)c1ccc(-c2nn3c(-c4ccccc4Cl)nnc3s2)cc1 was read as IMP-1 inh -1.6, Runt-SMMHC FRET 19.9, Runt-CBFb FRET 6.0, RanGTP-Impb inh inconclusive and VIM-2 inhibitor -1.6.
CNc1ccc(Br)cc(C(=O)/C=C/c2cccc(OC)c2OC)c1=O was read as IMP-1 inh 6.5*, Runt-SMMHC FRET -18.8, Runt-CBFb FRET -0.9, RanGTP-Impb inh 3.3 and VIM-2 inhibitor 1.2.
For CCCn1c(=N)c(C(=O)NCC2CCCO2)cc2c(=O)n3cccc(C)c3nc21 (stereo not drawn) the results were IMP-1 inh 0.4, Runt-SMMHC FRET 37.9, Runt-CBFb FRET 11.5, RanGTP-Impb inh 183.6* and VIM-2 inhibitor 6.8.
O=C(N/N=C/c1sc(N2CCOCC2)nc1-c1ccccc1)c1ccccc1Cl was read as IMP-1 inh -0.9, Runt-SMMHC FRET 4.3, Runt-CBFb FRET 2.8, RanGTP-Impb inh 29.9* and VIM-2 inhibitor -1.9.
O=C(CN1C(=O)/C(=C/c2ccc(F)cc2)SC1=S)NC1CCS(=O)(=O)C1 (stereo not drawn) was read as IMP-1 inh 10.5*, RanGTP-Impb inh 1.4 and VIM-2 inhibitor 0.9.
For CCC1(c2ccccc2)NC(=O)N(CC(=O)Nc2ccc(OC)nc2)C1=O (stereo not drawn) the results were IMP-1 inh 0.1, RanGTP-Impb inh 1.8 and VIM-2 inhibitor 2.2.
Screening N=C(N)c1ccc(/C=C/c2ccc(C(=N)N)cc2O)cc1 returned IMP-1 inh 5.7*, Runt-SMMHC FRET -29.4, Runt-CBFb FRET -7.0, RanGTP-Impb inh -7.6 and VIM-2 inhibitor 4.2.
COc1ccc(CNC(=O)c2cc(=O)c3cc(C)cc(C)c3o2)cc1 was read as IMP-1 inh -2.8, RanGTP-Impb inh -2.6 and VIM-2 inhibitor -0.4.
For CCCn1c(C2CCCN2c2nc(-c3cccc(Br)c3)cs2)nc2ccccc21 (stereo not drawn) the results were IMP-1 inh -2.3, RanGTP-Impb inh 0.2 and VIM-2 inhibitor -1.6.

Compound activity: PubChem, several laboratories
